Screening results (PubChem BioAssay)
UBC13 inh: UBC13 polyubiquitin chain formation inhibitors, primary screen, biochemical, TR-FRET, uHTS | actives 0.47% (n = 330,000) | Ubiquitin-conjugating enzyme E2 N (Homo sapiens), P61088 | inhibition, % at 20 µM; in the data active = inhibition above about 45%, passing the limit was not always enough
Target sequence (P61088 whole entry, looked up): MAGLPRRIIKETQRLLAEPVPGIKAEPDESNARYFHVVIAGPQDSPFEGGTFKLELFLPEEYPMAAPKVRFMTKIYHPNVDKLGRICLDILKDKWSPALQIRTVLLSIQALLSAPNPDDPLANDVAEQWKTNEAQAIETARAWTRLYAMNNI
MEKK3 PB1 HTS: modulators of MEKK3-MEK5 PB1 binding, primary screen, biochemical, wildtype MEKK3, multiplex bead flow cytometry, Alexa488-MEK5; binding response (% of control), % at 10 µM; bead-based flow cytometry, Alexa488-MEK5 binding to MEKK3; actives lie on both sides; 0 = blocked by unlabeled MEK5, 100 = vehicle; Mitogen-activated protein kinase kinase kinase 3 (Homo sapiens), Q99759; actives 1.4% (n = 290,000);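 active = binding response more than 3 SD above or below the average of its plate-row segment, actives on both sides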;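 note: Alexa488 bead fluorescence after subtracting the streptavidin-only scavenger bead signal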
MEKK2 WT-MEK5: modulators of MEK5 binding to wildtype MEKK2, primary screen, biochemical, multiplex bead flow cytometry, Alexa488-MEK5; Mitogen-activated protein kinase kinase kinase 2 (Homo sapiens), Q9Y2U5; Alexa488-MEK5 binding to MEKK2 WT; actives lie on both sides; binding response (% of control), % at 10 µM; actives 1.1% (n = 290,000); in the data active = binding response below about 67% or above about 130%
Apaf-1 inh: inhibitors of human Apaf-1 apoptosome, primary screen, biochemical, DEVD-Rh110 fluorescence, uHTS; reconstituted apoptosome caspase-3 activity; inhibition, % at 20 µM; actives 0.71% (n = 330,000); Apoptotic protease-activating factor 1 (Homo sapiens), O14727; active = inhibition of at least 40% at 20 µM;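 note: plate controls were DMSO wells for no effect and DEVD-CHO caspase inhibitor wells for full effect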
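Material: reconstituted apoptosome with Apaf-1, cytochrome c, caspase-9, procaspase-3, dATP. Technique: Rh110 fluorescence intensity. Buffer or medium: pH 7.5 Hepes buffer with CHAPS, BSA, DTT. Times: 30 min plus 50 min, RT.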
MEKK2 mut-MEK5: MEK5 binding signal on mutant MEKK2 PB1, primary screen, biochemical, multiplex bead flow cytometry, Alexa488-MEK5 | Alexa488-MEK5 binding to MEKK2 mutant | percent response, % at 10 µM | AID 1530, 2009 | actives 0.35% (n = 290,000); in the data active = percent response above about 24%, passing the limit was not always enough
Pemphigus Ab inh: inhibitors of pemphigus antibody binding to DSG3, primary screen, biochemical, bead-based, flow cytometry, scFv-GFP | actives 0.48% (n = 310,000) | Desmoglein-3 (Homo sapiens), P32926 | DSG3-coupled beads, scFv-anti-DSG3-GFP binding; hits give low values | binding (percent of control), % at 10 µM;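 active = binding more than 3 SD below its plate's average and above zero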;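 note: hits lower antibody fragment binding to DSG3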
* hit, by the source's call; [ ] = another dose, or the depositor's remark. Sampled rows, rich in hits. Any-hit rate of the full collection: about 3.2%.

What do the screens show for `O=C(NCc1cnc2ccccn12)C1CCC(=O)N(Cc2ccccc2F)C1` (stereo not drawn)?
UBC13 inh: -3; MEKK3 PB1 HTS: 102; MEKK2 WT-MEK5: 105; Apaf-1 inh: 10; MEKK2 mut-MEK5: 2; Pemphigus Ab inh: 116

What do the screens show for `OC[C@@H](O)[C@@H](O[C@H]1O[C@H](CO)[C@@H](O)[C@H](O)[C@H]1O)[C@H](O)[C@@H](O)CO`?
UBC13 inh: -5; MEKK3 PB1 HTS: 81; MEKK2 WT-MEK5: -4.0*; Apaf-1 inh: -5; MEKK2 mut-MEK5: 5; Pemphigus Ab inh: 102

What do the screens show for `O=C(O)c1ccc(-n2c(O)c(C=C3N=c4ccccc4=N3)sc2=S)cc1`?
UBC13 inh: -14; MEKK3 PB1 HTS: 98; MEKK2 WT-MEK5: 78; Apaf-1 inh: -1; MEKK2 mut-MEK5: -7; Pemphigus Ab inh: 85

What do the screens show for `Cc1ccc(-n2c(SCC(=O)N3CCCc4ccccc43)nnc2-c2cccnc2)c(C)c1`?
UBC13 inh: 6; MEKK3 PB1 HTS: 97; MEKK2 WT-MEK5: 91; Apaf-1 inh: 1; MEKK2 mut-MEK5: 3; Pemphigus Ab inh: 135

How did CN(C)CCCN(C(=O)c1ccc(S(=O)(=O)N2CCc3ccccc32)cc1)c1nc2ccc(Cl)cc2s1 do in these assays?
UBC13 inh: 12; MEKK3 PB1 HTS: 107; MEKK2 WT-MEK5: 181*; Apaf-1 inh: 31; MEKK2 mut-MEK5: 33*

Results for CSCCC(NC(=O)c1ccc([N+](=O)[O-])cc1Cl)C(=O)OCC(=O)C12CC3CC(CC(C3)C1)C2 (stereo not drawn) ?
UBC13 inh: -10; MEKK3 PB1 HTS: 101; MEKK2 WT-MEK5: 102; Apaf-1 inh: 8; MEKK2 mut-MEK5: -3; Pemphigus Ab inh: 88

What do the screens show for `O=C(NC(=S)Nn1cnc2c(cnn2-c2ccccc2)c1=O)c1ccc(Oc2ccccc2)cc1`?
UBC13 inh: -12; MEKK3 PB1 HTS: 103; MEKK2 WT-MEK5: 99; Apaf-1 inh: 41*; MEKK2 mut-MEK5: -1; Pemphigus Ab inh: 89

Results for COc1cccc(CNC(=O)c2ccccc2-c2ccccc2)c1 ?
UBC13 inh: -2; MEKK3 PB1 HTS: 85; MEKK2 WT-MEK5: 93; Apaf-1 inh: 14; MEKK2 mut-MEK5: -14

How did N#C/C(=N\Nc1ccc(F)cc1)C(=O)C1CC1 do in these assays?
UBC13 inh: -13; MEKK3 PB1 HTS: 102; MEKK2 WT-MEK5: 103; Apaf-1 inh: 2; MEKK2 mut-MEK5: -2; Pemphigus Ab inh: 102

Results for Cc1ccccc1S(=O)(=O)N1C[C@H]2CON(C)[C@H]2C[C@H]1c1cccc(Oc2ccccc2)c1 ?
Pemphigus Ab inh: 106

What do the screens show for `CN(Cc1ccccc1)S(=O)(=O)c1ccc(C(=O)Nc2nnc(C3CC3)o2)cc1`?
UBC13 inh: -11; MEKK3 PB1 HTS: 105; MEKK2 WT-MEK5: 106; Apaf-1 inh: -3; MEKK2 mut-MEK5: 4; Pemphigus Ab inh: 58*

Results for COc1ccccc1-n1cnc2c(c1=O)c1nc3ccccc3nc1n2-c1ccc(C)c(C)c1 ?
MEKK3 PB1 HTS: 100; MEKK2 WT-MEK5: 88; MEKK2 mut-MEK5: 1; Pemphigus Ab inh: 35*

Results for COc1ccc(C(C)=O)cc1COc1ccc(Cl)cc1Cl ?
UBC13 inh: 3; MEKK3 PB1 HTS: 103; MEKK2 WT-MEK5: 97; Apaf-1 inh: -1; MEKK2 mut-MEK5: 2; Pemphigus Ab inh: 83*

What do the screens show for `CC1(C)Cc2ccccc2C(/C(=N\Nc2cccc(Cl)c2)C(N)=O)=N1`?
UBC13 inh: 5; MEKK3 PB1 HTS: 100; MEKK2 WT-MEK5: 101; Apaf-1 inh: 18; MEKK2 mut-MEK5: 0; Pemphigus Ab inh: 68*

Results for CCc1ccc(NC(=O)COc2cccc(-n3cnnn3)c2)cc1 ?
UBC13 inh: 2; MEKK3 PB1 HTS: 101; MEKK2 WT-MEK5: 95; Apaf-1 inh: 8; MEKK2 mut-MEK5: 2; Pemphigus Ab inh: 99

Results for CC[C@H](C)[C@H](NC(=O)c1ccc(Cl)cc1)C(=O)OCC(=O)c1c(N)n(C)c(=O)n(C)c1=O ?
UBC13 inh: 14; Apaf-1 inh: -1; Pemphigus Ab inh: 91

How did Cc1ccc(NC(=O)Cn2c(=O)c3cccn3c3ccccc32)c(Cl)c1 do in these assays?
UBC13 inh: -9; MEKK3 PB1 HTS: 98; MEKK2 WT-MEK5: 92; Apaf-1 inh: 5; MEKK2 mut-MEK5: 2; Pemphigus Ab inh: 32*

How did COc1cccc2cc(C(=O)C3=C(O)C(=O)N(c4cc(C)on4)C3c3cccs3)oc12 (stereo not drawn) do in these assays?
UBC13 inh: -1; MEKK3 PB1 HTS: 100; MEKK2 WT-MEK5: -11*; Apaf-1 inh: -2; MEKK2 mut-MEK5: 2; Pemphigus Ab inh: 102

What do the screens show for `CC(C)CC(=O)NN(C)c1nc(-c2ccccc2)nnc1C(F)(F)F`?
UBC13 inh: 4; MEKK3 PB1 HTS: 108; MEKK2 WT-MEK5: 107; Apaf-1 inh: -7; MEKK2 mut-MEK5: 4; Pemphigus Ab inh: 52*

What do the screens show for `O=C(O)c1cccnc1Sc1ccccc1Cl`?
UBC13 inh: 3; MEKK3 PB1 HTS: 97; MEKK2 WT-MEK5: 29*; Apaf-1 inh: -3; MEKK2 mut-MEK5: 9; Pemphigus Ab inh: 112

What do the screens show for `O=C(CCc1ccccc1)Nc1ccccc1`?
UBC13 inh: -4; MEKK3 PB1 HTS: 115; MEKK2 WT-MEK5: 103; Apaf-1 inh: -7; MEKK2 mut-MEK5: -5; Pemphigus Ab inh: 90

What do the screens show for `CCN(CC)c1ccc(/C=N/N2C(=O)c3ccccc3C2=O)cc1`?
UBC13 inh: 5; MEKK3 PB1 HTS: 104; MEKK2 WT-MEK5: 102; Apaf-1 inh: 14; MEKK2 mut-MEK5: -2; Pemphigus Ab inh: 63*

What do the screens show for `CC(=O)Nc1ccc(S(=O)(=O)NC2=C(N3CCN(Cc4ccccc4)CC3)C(=O)c3ccccc3C2=O)cc1`?
Pemphigus Ab inh: 112

What do the screens show for `Cc1nc2nc(SCC(=O)NCCCN3CCCCCC3)nn2c(C)c1Cc1ccccc1`?
UBC13 inh: 36; MEKK3 PB1 HTS: 110; MEKK2 WT-MEK5: 190*; Apaf-1 inh: 12; MEKK2 mut-MEK5: 34*; Pemphigus Ab inh: 104

Results for Cc1ccnc2nc(C(=O)OCC(=O)N(Cc3ccccc3)C(C)C)nn12 ?
UBC13 inh: 1; Apaf-1 inh: -3
